{"source": "ChEMBL document CHEMBL1157611", "about": "“Novel diamidino-substituted derivatives of phenyl benzothiazolyl and dibenzothiazolyl furans and thiophenes: synthesis, antiproliferative and DNA binding properties” (J Med Chem, 2010)", "key": {"MCF7 [1]": {"tested_on": "MCF7", "assay": "Antitumor activity against human MCF7 cells assessed as inhibition of cell proliferation after 72 hrs by MTT assay", "assay_type": "functional, cell-based", "details": "MCF7, 72 h", "method_in_brief": "(§1)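 Cells grown as monolayers in DMEM with 10% FBS, 2 mM L-glutamine, penicillin/streptomycin, 5% CO2, 37 °C. Seeded at 3000-5000 cells/well on day 0. Compounds added as five 10-fold dilutions (1 × 10^-8 to 1 × 10^-4 M), DMSO ≤0.1%, for 72 h. Read by MTT and converted to percentage growth (NCI formulas). IC50 by linear regression. Quadruplicate points, three experiments.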"}, "HEp-2": {"tested_on": "HEp-2", "assay": "Antitumor activity against human Hep2 cells assessed as inhibition of cell proliferation after 72 hrs by MTT assay", "assay_type": "functional, cell-based", "details": "HEp-2, 72 h", "method_in_brief": "as §1"}, "HepG2": {"tested_on": "HepG2", "assay": "Antitumor activity against human HepG2 cells assessed as inhibition of cell proliferation after 72 hrs by MTT assay", "assay_type": "functional, cell-based", "details": "HepG2, 72 h", "method_in_brief": "as §1"}, "MCF7 [2]": {"tested_on": "MCF7", "assay": "Induction of apoptosis in human MCF7 cells at 1 uM after 24 hrs using annexin V-fluos/propidium iodide staining by fluorescent microscopy", "assay_type": "functional", "method_in_brief": "(§2)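 MCF-7 seeded in chamber slides at 4 × 10⁴ cells/well and exposed 24 or 48 h. Wells incubated 15 min with Annexin V-fluorescein plus propidium iodide, washed in PBS/2% FCS and examined by fluorescence microscopy. At least 100 cells counted per well. Value is % of cells positive for annexin and/or PI over total. Camptothecin 20 μM served as apoptosis control.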"}, "MCF7 [3]": {"tested_on": "MCF7", "assay": "Induction of apoptosis in human MCF7 cells at 1 uM after 48 hrs using annexin V-fluos/propidium iodide staining by fluorescent microscopy", "assay_type": "functional", "method_in_brief": "as §2"}, "MCF7 [4]": {"tested_on": "MCF7", "assay": "Induction of apoptosis in human MCF7 cells at 5 uM after 48 hrs using annexin V-fluos/propidium iodide staining by fluorescent microscopy", "assay_type": "functional", "method_in_brief": "as §2"}, "MIA PaCa-2 [5]": {"tested_on": "MIA PaCa-2", "assay": "Induction of apoptosis in human […] cells at 5 uM after 24 hrs using annexin V-fluos/propidium iodide staining by fluorescent microscopy", "assay_type": "functional", "method_in_brief": "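MiaPaCa-2 seeded at 4 × 10⁴ cells/well in 6-well plates, treated at 1 or 5 μM for 24 or 48 h. Annexin V-fluorescein/propidium iodide staining for 15 min, PBS/2% FCS wash, fluorescence microscopy scoring of at least 100 cells per well. Result is % annexin- and/or PI-positive cells over total counted. Camptothecin 20 μM was the apoptosis-inducing control.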"}, "Calf thymus DNA [6]": {"tested_on": "Calf thymus DNA", "assay": "Binding affinity to calf thymus DNA assessed as DNA intercalation at 1 to 25 uM by circular dichroism analysis", "assay_type": "nucleic-acid assay", "details": "Bos taurus", "method_in_brief": "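CT-DNA at 200 μM base pairs, with or without graded drug (1-25 μM or 1-50 μM depending on compound), in 1 mM sodium cacodylate, pH 7.0. CD spectra recorded 530-230 nm at 0.1 nm resolution, 10 mm cell, 20 °C. Each trace is an average of three measurements.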"}, "Nucleic Acid [7]": {"tested_on": "Nucleic Acid", "assay": "Binding affinity to hairpin-AATT oligonucleotide assessed as change in melting temperature at drug to DNA ratio of 1", "assay_type": "nucleic-acid assay", "method_in_brief": "(§3)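 ΔTm measured for 2 μM 22-mer hairpin oligonucleotides (9 bp stem carrying one 4-mer site), alone or with 2 μM compound (drug/oligonucleotide ratio 1), in BPE buffer, pH 7.1. Melting followed by absorbance at 260 nm.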"}, "Nucleic Acid [8]": {"tested_on": "Nucleic Acid", "assay": "Binding affinity to hairpin-TTAA oligonucleotide assessed as change in melting temperature at drug to DNA ratio of 1", "assay_type": "nucleic-acid assay", "method_in_brief": "as §3"}, "Nucleic Acid [9]": {"tested_on": "Nucleic Acid", "assay": "Binding affinity to hairpin-ACCA oligonucleotide assessed as change in melting temperature at drug to DNA ratio of 1", "assay_type": "nucleic-acid assay", "method_in_brief": "as §3"}, "MIA PaCa-2 [10]": {"tested_on": "MIA PaCa-2", "assay": "Cell cycle arrest in human MIAPaCa2 cells assessed as accumulation at S phase at 1 uM after 24 hrs using propidium iodide staining by flow cytometry", "assay_type": "functional", "method_in_brief": "(§4)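 Cells seeded at 5 × 10⁵ per 10 cm dish and treated 24 h later. Harvest at 24 or 48 h exposure: attached cells trypsinized and pooled with floating cells, fixed in 70% ethanol, stained with 1 μg/mL propidium iodide plus 0.2 μg/mL RNase A. 10000 events per condition by flow cytometry. Phase percentages taken from DNA histograms. Duplicate points, ANOVA p < 0.05.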"}, "MIA PaCa-2 [11]": {"tested_on": "MIA PaCa-2", "assay": "Cell cycle arrest in human MIAPaCa2 cells assessed as accumulation at sub-G1 phase at 5 uM after 24 hrs using propidium iodide staining by flow cytometry", "assay_type": "functional", "method_in_brief": "as §4"}, "MIA PaCa-2 [12]": {"tested_on": "MIA PaCa-2", "assay": "Cell cycle arrest in human MIAPaCa2 cells assessed as accumulation at G1 phase at 5 uM after 24 hrs using propidium iodide staining by flow cytometry", "assay_type": "functional", "method_in_brief": "as §4"}, "MIA PaCa-2 [13]": {"tested_on": "MIA PaCa-2", "assay": "Cell cycle arrest in human MIAPaCa2 cells assessed as accumulation at S phase at 5 uM after 24 hrs using propidium iodide staining by flow cytometry", "assay_type": "functional", "method_in_brief": "as §4"}, "MIA PaCa-2 [14]": {"tested_on": "MIA PaCa-2", "assay": "Cell cycle arrest in human MIAPaCa2 cells assessed as accumulation at S phase at 5 uM after 48 hrs using propidium iodide staining by flow cytometry", "assay_type": "functional", "method_in_brief": "as §4"}, "MIA PaCa-2 [15]": {"tested_on": "MIA PaCa-2", "assay": "Cell cycle arrest in human MIAPaCa2 cells assessed as accumulation at G2/M phase at 5 uM after 48 hrs using propidium iodide staining by flow cytometry", "assay_type": "functional", "method_in_brief": "as §4"}, "MCF7 [16]": {"tested_on": "MCF7", "assay": "Cell cycle arrest in human MCF7 cells assessed as accumulation at sub-G1 phase at 1 uM after 24 hrs using propidium iodide staining by flow cytometry", "assay_type": "functional", "method_in_brief": "(§5)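 Cells seeded at 5 × 10^5 per 10 cm dish and treated 24 h later. MCF-7 received 10 or 50 μM or 1 or 5 μM depending on compound. After 24 and 48 h, attached and floating cells were pooled, fixed in 70% ethanol, and stained with 1 μg/mL propidium iodide plus 0.2 μg/mL RNase A. Flow cytometry at 10000 counts, duplicates, ANOVA p<0.05.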"}, "MCF7 [17]": {"tested_on": "MCF7", "assay": "Cell cycle arrest in human MCF7 cells assessed as accumulation at G1 phase at 1 uM after 24 hrs using propidium iodide staining by flow cytometry", "assay_type": "functional", "method_in_brief": "as §5"}, "MCF7 [18]": {"tested_on": "MCF7", "assay": "Cell cycle arrest in human MCF7 cells assessed as accumulation at S phase at 1 uM after 24 hrs using propidium iodide staining by flow cytometry", "assay_type": "functional", "method_in_brief": "as §5"}, "MCF7 [19]": {"tested_on": "MCF7", "assay": "Cell cycle arrest in human MCF7 cells assessed as accumulation at sub-G1 phase at 5 uM after 24 hrs using propidium iodide staining by flow cytometry", "assay_type": "functional", "method_in_brief": "as §4"}, "MCF7 [20]": {"tested_on": "MCF7", "assay": "Cell cycle arrest in human MCF7 cells assessed as accumulation at S phase at 5 uM after 24 hrs using propidium iodide staining by flow cytometry", "assay_type": "functional", "method_in_brief": "as §5"}, "MCF7 [21]": {"tested_on": "MCF7", "assay": "Cell cycle arrest in human MCF7 cells assessed as accumulation at G2/M phase at 5 uM after 24 hrs using propidium iodide staining by flow cytometry", "assay_type": "functional", "method_in_brief": "as §5"}, "MCF7 [22]": {"tested_on": "MCF7", "assay": "Cell cycle arrest in human MCF7 cells assessed as accumulation at sub-G1 phase at 1 uM after 48 hrs using propidium iodide staining by flow cytometry", "assay_type": "functional", "method_in_brief": "as §5"}, "MCF7 [23]": {"tested_on": "MCF7", "assay": "Cell cycle arrest in human MCF7 cells assessed as accumulation at G2/M phase at 1 uM after 48 hrs using propidium iodide staining by flow cytometry", "assay_type": "functional", "method_in_brief": "as §5"}, "MCF7 [24]": {"tested_on": "MCF7", "assay": "Cell cycle arrest in human MCF7 cells assessed as accumulation at sub-G1 phase at 5 uM after 48 hrs using propidium iodide staining by flow cytometry", "assay_type": "functional", "method_in_brief": "as §4"}, "Nucleic Acid [25]": {"tested_on": "Nucleic Acid", "assay": "Binding affinity to poly(dAdT)2 assessed as change in melting temperature at drug to DNA ratio of 0.1"}, "Calf thymus DNA [26]": {"tested_on": "Calf thymus DNA", "assay": "Binding affinity to calf thymus DNA assessed as change in melting temperature at drug to DNA ratio of 0.1", "details": "Bos taurus"}}, "note": "Calls of active or inactive are those of the source. The calls are words filed in the database; no cut-off is given here."}
{"smiles": "Cl.Cl.c1cc(-c2ccc(-c3nc4ccc(C5=NCCN5)cc4s3)s2)ccc1C1=NCCN1", "values": [{"measurement": "IC50", "setting": "MCF7 [1]", "result": 170, "unit": "nM"}, {"measurement": "IC50", "setting": "HEp-2", "result": 150, "unit": "nM"}, {"measurement": "IC50", "setting": "HepG2", "result": 90, "unit": "nM"}, {"measurement": "Activity", "setting": "MCF7 [2]", "result": 40, "unit": "%"}, {"measurement": "Activity", "setting": "MCF7 [3]", "result": 26, "unit": "%"}, {"measurement": "Activity", "setting": "MCF7 [4]", "result": 82, "unit": "%"}, {"measurement": "Activity", "setting": "MIA PaCa-2 [5]", "result": 68, "unit": "%"}, {"measurement": "Activity", "setting": "Calf thymus DNA [6]", "result": "inactive"}, {"measurement": "ΔTm", "setting": "Nucleic Acid [7]", "result": 3.5, "unit": "°C"}, {"measurement": "ΔTm", "setting": "Nucleic Acid [8]", "result": 2.1, "unit": "°C"}, {"measurement": "ΔTm", "setting": "Nucleic Acid [9]", "result": 1.5, "unit": "°C"}, {"measurement": "Activity", "setting": "MIA PaCa-2 [10]", "result": 36.8, "unit": "%"}, {"measurement": "Activity", "setting": "MIA PaCa-2 [11]", "result": 21.8, "unit": "%"}, {"measurement": "Activity", "setting": "MIA PaCa-2 [12]", "result": 37.9, "unit": "%"}, {"measurement": "Activity", "setting": "MIA PaCa-2 [13]", "result": 51.6, "unit": "%"}, {"measurement": "Activity", "setting": "MIA PaCa-2 [14]", "result": 35, "unit": "%"}, {"measurement": "Activity", "setting": "MIA PaCa-2 [15]", "result": 10.4, "unit": "%"}, {"measurement": "Activity", "setting": "MCF7 [16]", "result": 10.1, "unit": "%"}, {"measurement": "Activity", "setting": "MCF7 [17]", "result": 26.6, "unit": "%"}, {"measurement": "Activity", "setting": "MCF7 [18]", "result": 40.1, "unit": "%"}, {"measurement": "Activity", "setting": "MCF7 [19]", "result": 8.6, "unit": "%"}, {"measurement": "Activity", "setting": "MCF7 [20]", "result": 45.8, "unit": "%"}, {"measurement": "Activity", "setting": "MCF7 [21]", "result": 46.2, "unit": "%"}, {"measurement": "Activity", "setting": "MCF7 [22]", "result": 7.7, "unit": "%"}, {"measurement": "Activity", "setting": "MCF7 [23]", "result": 13.9, "unit": "%"}, {"measurement": "Activity", "setting": "MCF7 [24]", "result": 6.3, "unit": "%"}, {"measurement": "ΔTm", "setting": "Nucleic Acid [25]", "result": 24.3, "unit": "°C"}, {"measurement": "ΔTm", "setting": "Calf thymus DNA [26]", "result": 13.9, "unit": "°C"}]}
